The values below come from PMC3389222 (Bioorganic & medicinal chemistry letters, 2012).

Read-outs that look alike come from different tables or passages of the source.

One data set relates to HCV 1b replicon. Nature of the data set: HCV 1b replicon system, block of HCV replication. It is filed as cell-based. The settings on record: for EC90: read-out: HCV Replicon EC90. Background: A replicon is a self-replicating genome or part of one, used to study replication in cells.
The nature of data set [1]: Stability in human liver microsomes. It is filed as in vitro ADME. Particulars: for Elimination rate constant (k): 1 μM compound, 1 mg/mL microsomal protein; for microsomal CLint at 1 μM: human. An outline of the steps: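 Test compound incubated with human liver microsomes in potassium phosphate buffer. Samples taken at 5, 15, 30 and 60 min and analysed by LC-MS/MS. The elimination rate constant (k) was determined, and half-life (t1/2) and intrinsic clearance (CLint) were calculated from k.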
(Liver microsomes are a subcellular fraction often used to study metabolism.)

The subject of data set [2] is PBM cells. Nature of the data set: Cytotoxicity in PBM cells.
Data set [3] has as its system HCV. The settings on record: read-out: in vitro potency (EC50); cited from earlier work.
In data set [4] the test system is HCV. Particulars: cited from earlier work.
Data set [5] is described as follows: Cytotoxicity in CEM cells. It is filed as cell-based. Particulars: human.
For data set [6], the system named is PBM cells.
Where [7] appears, read: Hepatitis C virus, read-out: HCV Replicon EC50, HCV 1b replicon system.
Where [8] appears, read: Hepatitis C virus, read-out: HCV Replicon EC50.

Usually EC50 stands for the concentration at which the effect is half-maximal. `COC(=O)N[C@H](C(=O)N1CCC[C@H]1c1nc(-c2ccco2)c(-c2ccc(-c3ccc(-c4[nH]c([C@@H]5CCCN5C(=O)[C@@H](NC(=O)OC)C(C)C)nc4-c4ccco4)cc3)cc2)[nH]1)C(C)C` [Compound 7]: the EC50 in the data set with HCV 1b replicon (setting [7]) came out at 0.026 nM.

The EC90 is the concentration at which the effect reaches the 90% level. As to `COC(=O)N[C@H](C(=O)N1C[C@@H](N=[N+]=[N-])C[C@H]1c1nc(Cl)c(-c2ccc(-c3ccc(-c4[nH]c([C@@H]5C[C@H](N=[N+]=[N-])CN5C(=O)[C@@H](NC(=O)OC)C(C)C)nc4Cl)cc3)cc2)[nH]1)C(C)C` [Compound 18], in the data set with HCV 1b replicon (setting [8]), the EC50 turned out to be 0.0112 nM. In addition, in the data set with HCV 1b replicon (Hepatitis C virus), the 90% effect concentration (EC90) was determined as 0.0746 nM.

`COC(=O)N[C@H](C(=O)N1CCC[C@H]1c1nc(-c2cccs2)c(-c2ccc(-c3ccc(-c4[nH]c([C@@H]5CCCN5C(=O)[C@@H](NC(=O)OC)C(C)C)nc4-c4cccs4)cc3)cc2)[nH]1)C(C)C` [Compound 8]: the EC50 in the data set on HCV 1b replicon (setting [7]) is 0.1 nM.

What is called microsomal CLint is the capacity of the preparation to metabolise the compound, expressed as a volume cleared per time. High values mean faster metabolism, low ones greater metabolic stability. In the case of `COC(=O)N[C@H](C(=O)N1CCC[C@H]1c1nc(F)c(-c2ccc(-c3ccc(-c4[nH]c([C@@H]5CCCN5C(=O)[C@@H](NC(=O)OC)C(C)C)nc4F)cc3)cc2)[nH]1)C(C)C` [Compound 5d], the EC50 in the data set with HCV 1b replicon (setting [7]) amounted to 0.0068 ± 0.0033 nM. In data set [1], the “Elimination rate constant (k)” value came to 0.0056 and the microsomal CLint at 1 μM is under 8.6 µL/min/mg. Further, in the data set with PBM cells [2], the “toxicity in primary human lymphocytes relative to reference compound 1” value was “increased toxicity”.

On to `COC(=O)N[C@H](C(=O)N1C[C@H](N=[N+]=[N-])C[C@H]1c1ncc(-c2ccc(-c3ccc(-c4cnc([C@@H]5C[C@@H](N=[N+]=[N-])CN5C(=O)[C@@H](NC(=O)OC)C(C)C)[nH]4)cc3)cc2)[nH]1)C(C)C` [Compound 10], for which the EC50 in the data set with HCV 1b replicon (setting [7]) amounted to 0.0095 nM; with HCV 1b replicon (read-out: HCV Replicon EC50, HCV 1b replicon system), 0.0184 ± 0.0126 nM. Moreover, the EC90 with HCV 1b replicon (Hepatitis C virus) came to 0.0542 ± 0.0341 nM.

`COC(=O)N[C@H](C(=O)N1CCC[C@H]1c1nc(Cl)c(-c2ccc(-c3ccc(-c4[nH]c([C@@H]5CCCN5C(=O)[C@@H](NC(=O)OC)C(C)C)nc4Cl)cc3)cc2)[nH]1)C(C)C` [Compound 5b]: the EC50 in the data set with HCV 1b replicon (setting [7]) is 0.0064 ± 0.003 nM. Also, in data set [1], the “Elimination rate constant (k)” value is reported as 0.0058 and the microsomal CLint at 1 μM is under 8.6 µL/min/mg.

In the case of `COC(=O)N[C@H](C(=O)N1CCC[C@H]1c1ncc(-c2ccc(-c3ccc(-c4cnc([C@@H]5CCCN5C(=O)[C@@H](NC(=O)OC)C(C)C)[nH]4)cc3)cc2)[nH]1)C(C)C` [BMS-790052], the results for the EC50 in the data set on HCV 1b replicon (setting [7]) and in the data set with HCV [3] were 0.0042 ± 0.0015 nM and at most 0.05 nM, respectively. The “Elimination rate constant (k)” value in data set [1] worked out at 0.012. The viral load decline entry in the data set on HCV [4] (after a single 100 mg dose) is given as “≈ 3.3 log10”. Moreover, in the data set on HCV [4] (single 100 mg dose), the “toxicity after single dose” value is given as “no signs of toxicity”.

Take `COC(=O)N[C@H](C(=O)N1C[C@@H](N=[N+]=[N-])C[C@H]1c1nc(Br)c(-c2ccc(-c3ccc(-c4[nH]c([C@@H]5C[C@H](N=[N+]=[N-])CN5C(=O)[C@@H](NC(=O)OC)C(C)C)nc4Br)cc3)cc2)[nH]1)C(C)C` [Compound 19]: the EC50 with HCV 1b replicon (setting [8]) worked out at 0.0083 nM. In addition, the EC90 in the data set with HCV 1b replicon (Hepatitis C virus) was 0.0553 nM.

For `COC(=O)N[C@H](C(=O)N1CCC[C@H]1c1nc(-c2ccccc2)c(-c2ccc(-c3ccc(-c4[nH]c([C@@H]5CCCN5C(=O)[C@@H](NC(=O)OC)C(C)C)nc4-c4ccccc4)cc3)cc2)[nH]1)C(C)C` [Compound 6], the EC50 in the data set with HCV 1b replicon (setting [7]) turned out to be 0.2 nM.

For the compound `COC(=O)N[C@H](C(=O)N1C[C@H](N=[N+]=[N-])C[C@H]1c1ncc(-c2ccc(-c3ccc(-c4[nH]c([C@@H]5C[C@@H](N=[N+]=[N-])CN5C(=O)[C@@H](NC(=O)OC)C(C)C)nc4Cl)cc3)cc2)[nH]1)C(C)C` [Compound 16], in the data set with HCV 1b replicon (setting [7]), the EC50 came out at 0.0063 nM.

As to `COC(=O)N[C@H](C(=O)N1C[C@H](N=[N+]=[N-])C[C@H]1c1nc(Cl)c(-c2ccc(-c3ccc(-c4[nH]c([C@@H]5C[C@@H](N=[N+]=[N-])CN5C(=O)[C@@H](NC(=O)OC)C(C)C)nc4Cl)cc3)cc2)[nH]1)C(C)C` [Compound 15], the EC50 in the data set with HCV 1b replicon (setting [8]) stood at 0.0047 nM. Also, the EC90 in the data set on HCV 1b replicon (Hepatitis C virus) came to 0.0096 nM.

Consider `COC(=O)N[C@H](C(=O)N1C[C@H](N=[N+]=[N-])C[C@H]1c1nc(Br)c(-c2ccc(-c3ccc(-c4[nH]c([C@@H]5C[C@@H](N=[N+]=[N-])CN5C(=O)[C@@H](NC(=O)OC)C(C)C)nc4Br)cc3)cc2)[nH]1)C(C)C` [Compound 17], for which, in the data set on HCV 1b replicon (setting [8]), the EC50 came to 0.0026 nM. In addition, the EC90 in the data set with HCV 1b replicon (Hepatitis C virus) was determined as 0.0216 nM.

For `COC(=O)N[C@H](C(=O)N1C[C@H](n2cc(C(=O)OC)nn2)C[C@H]1c1ncc(-c2ccc(-c3ccc(-c4cnc([C@@H]5C[C@@H](n6cc(C(=O)OC)nn6)CN5C(=O)[C@@H](NC(=O)OC)C(C)C)[nH]4)cc3)cc2)[nH]1)C(C)C` [Compound 12], the EC50 in the data set with HCV 1b replicon (setting [8]) came to 0.0118 nM. The EC90 with HCV 1b replicon (Hepatitis C virus) stood at 0.0428 nM.

`COC(=O)N[C@H](C(=O)N1C[C@H](n2cc(-c3ccccc3)nn2)C[C@H]1c1ncc(-c2ccc(-c3ccc(-c4cnc([C@@H]5C[C@@H](n6cc(-c7ccccc7)nn6)CN5C(=O)[C@@H](NC(=O)OC)C(C)C)[nH]4)cc3)cc2)[nH]1)C(C)C` [Compound 11]: the EC50 with HCV 1b replicon (setting [8]) was 2.7 nM. Besides, the EC90 in the data set on HCV 1b replicon (Hepatitis C virus) is 9.2 nM.

As a reminder, the CC50 is the concentration at which the toxic effect on the cells reaches its halfway point. Low readings indicate harm at low concentration, high ones better tolerance by the cells. On to `COC(=O)N[C@H](C(=O)N1C[C@@H](n2cc(-c3ccccc3)nn2)C[C@H]1c1ncc(-c2ccc(-c3ccc(-c4cnc([C@@H]5C[C@H](n6cc(-c7ccccc7)nn6)CN5C(=O)[C@@H](NC(=O)OC)C(C)C)[nH]4)cc3)cc2)[nH]1)C(C)C` [Compound 13], for which the EC90 with HCV 1b replicon (Hepatitis C virus) was over 10 nM. The compound also gave a CC50 in data set [5] of over 100000 nM.

With `COC(=O)N[C@H](C(=O)N1C[C@@H](N=[N+]=[N-])C[C@H]1c1ncc(-c2ccc(-c3ccc(-c4cnc([C@@H]5C[C@H](N=[N+]=[N-])CN5C(=O)[C@@H](NC(=O)OC)C(C)C)[nH]4)cc3)cc2)[nH]1)C(C)C` [Compound 9], the EC50 in the data set with HCV 1b replicon (setting [7]) stood at 0.023 nM. Further, the EC90 in the data set on HCV 1b replicon (Hepatitis C virus) amounted to 0.0352 nM.

On to `COC(=O)N[C@H](C(=O)N1CCC[C@H]1c1ncc(-c2ccc(-c3ccc(-c4[nH]c([C@@H]5CCCN5C(=O)[C@@H](NC(=O)OC)C(C)C)nc4F)cc3)cc2)[nH]1)C(C)C` [Compound 5e], for which the concentration for a half-maximal effect (EC50) with HCV 1b replicon (setting [7]) is 0.0144 ± 0.004 nM.

In the case of `COC(=O)N[C@H](C(=O)N1CCC[C@H]1c1nc(Br)c(-c2ccc(-c3ccc(-c4[nH]c([C@@H]5CCCN5C(=O)[C@@H](NC(=O)OC)C(C)C)nc4Br)cc3)cc2)[nH]1)C(C)C` [Compound 5a], the EC50 in the data set with HCV 1b replicon (setting [7]) amounted to 0.0059 ± 0.0039 nM. Moreover, the “Elimination rate constant (k)” value in data set [1] amounted to 0.01.

Consider `COC(=O)N[C@H](C(=O)N1CCC[C@H]1c1nc(I)c(-c2ccc(-c3ccc(-c4[nH]c([C@@H]5CCCN5C(=O)[C@@H](NC(=O)OC)C(C)C)nc4I)cc3)cc2)[nH]1)C(C)C` [Compound 5c], for which, in the data set on HCV 1b replicon (setting [7]), the EC50 is 0.0055 ± 0.0019 nM. Also, the “Elimination rate constant (k)” value in data set [1] was found to be 0.018. In addition, the “toxicity in primary human lymphocytes relative to reference compound 1” value with PBM cells [6] is “increased toxicity”.

As for `COC(=O)N[C@H](C(=O)N1C[C@@H](n2cc(C(=O)OC)nn2)C[C@H]1c1ncc(-c2ccc(-c3ccc(-c4cnc([C@@H]5C[C@H](n6cc(C(=O)OC)nn6)CN5C(=O)[C@@H](NC(=O)OC)C(C)C)[nH]4)cc3)cc2)[nH]1)C(C)C` [Compound 14], the EC50 in the data set with HCV 1b replicon (setting [8]) was over 10 nM. In the data set with HCV 1b replicon (Hepatitis C virus), the EC90 is over 10 nM.
